Source: PubChem BioAssay
MrgX1 antagonist – blocks BAM8-22 activation of human MrgX1 receptor. 310,000 tested, 1.3% active. MRGX1-HEK293 calcium flux, Fluo-4, BAM8-22 antagonism; active compounds read low. Q96LB2. B-score at 10 µM. AID 588676;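 active = calcium-response B-score plate-corrected more than 3 library SD below zero, starting fluorescence within 5 deviations, no agonist response on first addition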;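 note: peak minus trough fluorescence over baseline after final BAM8-22 challenge near maximal dose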
Target sequence (Q96LB2 whole entry, looked up): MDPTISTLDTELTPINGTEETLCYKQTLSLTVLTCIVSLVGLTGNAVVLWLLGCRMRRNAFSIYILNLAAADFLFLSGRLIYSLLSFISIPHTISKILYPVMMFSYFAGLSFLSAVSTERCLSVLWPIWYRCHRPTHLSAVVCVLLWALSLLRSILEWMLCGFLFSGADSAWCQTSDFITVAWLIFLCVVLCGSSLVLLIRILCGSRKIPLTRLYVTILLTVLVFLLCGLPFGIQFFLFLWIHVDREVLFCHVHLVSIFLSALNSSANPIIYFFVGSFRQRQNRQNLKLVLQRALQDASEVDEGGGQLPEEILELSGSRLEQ
RGS4 inh – inhibitors of human RGS4. 310,000 tested, 0.45% active. B-score at 10 µM. P49798. HEK293 M3R/RGS4 inducible, Fluo-4 calcium flux; active compounds read high; triggered by carbachol at its EC20. AID 463165;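 active = B-score, a plate-corrected calcium signal, over three deviations above library mean, with baseline fluorescence within five deviations of library mean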;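 note: RGS4 expression induced by doxycycline in cells with stable M3 receptor; B-score is computed from the integrated fluorescence ratio over baseline after carbachol; higher B-score means a larger calcium signal and so more RGS4 inhibition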
Target sequence (P49798 whole entry, looked up): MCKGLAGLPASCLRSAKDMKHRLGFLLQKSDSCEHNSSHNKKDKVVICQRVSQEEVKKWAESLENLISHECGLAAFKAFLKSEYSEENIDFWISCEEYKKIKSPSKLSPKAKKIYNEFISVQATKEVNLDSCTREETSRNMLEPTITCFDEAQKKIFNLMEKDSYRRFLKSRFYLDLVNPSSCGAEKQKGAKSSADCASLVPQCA
RGS4 pot – RGS4 potentiation or activation; HEK293 M3R/inducible RGS4, carbachol calcium flux Fluo4; active compounds read low; 310,000 tested, 0.92% active; B-score at 10 µM;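 active = B-score of the integrated calcium signal more than 4 SD below the library mean, with starting fluorescence not abnormally high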;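 note: negative B-score means reduced calcium response which marks RGS4 activation or potentiation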
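System – HEK293 FlpIn-TREx cells, stable M3R, doxycycline-inducible RGS4 · Reagent – ECmax carbachol challenge · Times – compound preincubation 20 min at room temperature before agonist · Technique – Fluo4 fluorescence kinetic imaging of calcium · Measure – B score of integrated Fluo4 ratio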
MrgX1 ag – human MrgX1 receptor agonism, primary screen. Q96LB2. MrgX1-HEK293 cells, Fluo-4 calcium fluorescence, agonist mode; active compounds read high. B-score at 10 µM. 310,000 tested, 0.44% active;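 active = calcium response B-score plate-corrected fluorescence ratio at least 3 library SD, with starting fluorescence B-score inside 5 SD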
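Test system: HEK293 cells stably expressing human MrgX1 receptor; amount: 15,000 cells per well; doses: compound delivered in addition one of three; times: overnight plating before 1 h dye loading; detection: Fluo-4 NW calcium-flux fluorescence, kinetic read; read-out basis: B-scored fluorescence response ratio; controls: positive and negative controls per plate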
MrgX1 PAM – allosterically activates human MrgX1 receptor signaling; MrgX1-HEK293, Fluo-4 calcium flux, FDSS; active compounds read high; B-score at 10 µM; 310,000 tested, 0.63% active;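 active = plate-corrected calcium response at least 3 library SD above typical, normal starting fluorescence, not activating the receptor alone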;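 note: compound read alongside a low EC10 to EC30 dose of BAM8-22 agonist; peak minus trough fluorescence over baseline measured at the second addition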
MrgX1 PAM conf – human MrgX1 positive allosteric modulation, re-confirmation; shares compounds with MrgX1 PAM; activation (ratio percentage), % at 10 µM; 1,200 tested, 13% active; MrgX1-HEK293, Fluo-4 calcium fluorescence, FDSS;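 active = ratio at least 3 SD above the weak peptide control, stable starting fluorescence, no direct agonism earlier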;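 note: compound followed by low BAM8-22 agonist challenge near EC20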
HEK293 Ca flux – counter-screen for MrgX1 antagonists: effect in parental HEK293 cells; shares compounds with MrgX1 antagonist; Fluo-4 calcium fluorescence, FDSS; fluorescence ratio F(max-min)/F0 at 10 µM; 4,000 tested, 2% active; AID 624111;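 active = duplicate-averaged calcium fluorescence ratio at least three times the standard deviation of buffer wells, a nonspecific response in parental cells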
HEK293 Ca counter – activity in parental HEK293 cells without MrgX1; parental HEK293 calcium flux, Fluo-4 fluorescence ratio; active compounds read high; shares compounds with MrgX1 antagonist; 4,000 tested, 0.4% active; fluorescence ratio F(max-min)/F0 at 10 µM;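 active = calcium fluorescence ratio, averaged over duplicates, at least 3 SD of the buffer-well ratio, meaning a nonspecific response in receptor-free cells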;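 note: untransfected parental HEK293 lacking MrgX1 used as counterscreen for MrgX1 allosteric activators; fluorescence change taken during the second addition on a kinetic imager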
HEK293 Ca cntr2 – MrgX1 activator counter-screen hit in parental HEK293 cells. AID 624115. shares compounds with MrgX1 antagonist. fluorescence ratio F(max-min)/F0 at 10 µM. 4,000 tested, 8.7% active. Fluo-4 calcium fluorescence (FDSS); active compounds read high;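 active = calcium fluorescence ratio at least three times the spread of buffer wells, meaning a non-specific response in parental cells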
Starred values were filed as active, the others as inactive; i = inactive; x = no result shown. Compounds with a hit are over-represented: about 3.5% of the library has one in this group of screens.

SMILES	MrgX1 antagonist	RGS4 inh	RGS4 pot	MrgX1 ag	MrgX1 PAM	MrgX1 PAM conf	HEK293 Ca flux	HEK293 Ca counter	HEK293 Ca cntr2
CC1(C)CC2CC(C)(CN2Cc2c(O)ccc3ccccc23)C1 (stereo not given)	i	i	i	i	7.45*	i	i	i	52.5*
O=C(CSC1=NCCN1)NC(c1ccccc1)c1ccccc1	i	i	i	i	13.4*	i	i	i	i
Cc1cc(C)n(CC(=O)N/N=C/c2ccc([N+](=O)[O-])s2)n1	i	i	i	i	i	x	x	x	x
O=S(=O)(Nc1ncnc2scc(-c3ccc(F)cc3)c12)c1cc(F)ccc1F	i	i	i	i	11.9*	i	i	i	i
CC(NC(=O)C1CCN(S(=O)(=O)c2cccc3cccnc23)CC1)c1ccccc1 (stereo not given)	i	i	i	i	6.48*	i	i	i	i
Nc1nc(C(c2ccccc2)c2ccccc2)cs1	i	i	i	i	8.71*	i	i	i	i
O=C(Nc1ccc(Cl)cc1)NC1CCCCC1Cc1ccco1 (stereo not given)	i	i	i	i	15.2*	5.5%*	i	i	i
CC(=O)c1cc(CC=C(C)C)c(O)cc1O	i	i	i	i	9.91*	i	i	i	i
O=C(c1ccncc1)c1ccc(N2CCN(C3CC(=O)N(Cc4cccs4)C3=O)CC2)cc1 (stereo not given)	i	i	i	i	6.88*	i	i	i	i
O=C(c1ccc(Cl)cc1)C1CCN(CC(=O)N2CCCCC2)CC1	i	i	i	i	i	x	x	x	x
Cc1nc2nc(SCC(=O)NCCCN3CCCC(C)C3)nn2c(C)c1Cc1ccccc1Cl (stereo not given)	i	i	i	i	i	x	x	x	x
COc1ccc(CN2C(=O)c3cccnc3C2=O)cc1S(=O)(=O)N(C)Cc1ccco1	i	i	i	i	i	x	x	x	x
Cc1nc2cc(C)c(C)cc2s1	i	i	i	i	i	x	x	x	x
CCC1(c2ccc(F)cc2)NC(=O)N(CC(=O)NC2CC2)C1=O (stereo not given)	i	i	i	i	i	x	x	x	x
COc1ccc(C(=O)NCC(=O)OCC(=O)c2ccc3c(c2)NC(=O)CO3)cc1	i	i	i	i	7.56*	i	i	48*	i
COc1ccc(-c2oc3ccccc3c2C(=O)Oc2ccccc2)cc1	i	i	i	i	8.68*	i	i	i	68.3*
Cc1ccc(C(=O)CNc2ccc(Cl)cc2)cc1	i	i	i	i	i	x	x	x	x
CCOc1nc(Nc2ccc(OC)cc2)nc(OCC)n1	i	i	i	i	i	x	x	x	x
O=C(CSc1n[nH]c(=O)n1C1CC1)Nc1ccccc1	i	i	i	i	i	x	x	x	x
COCCn1c(=O)[nH]c(=O)c2c1nc(-c1ccc(-c3ccc(Cl)cc3[N+](=O)[O-])o1)n2Cc1ccccc1	i	i	i	i	i	x	x	x	x
CC(C)S(=O)(=O)C1=NSC2=NC(=O)/C(=C\c3ccc(OC(=O)c4ccco4)cc3)C(=N)N21	i	i	i	i	34.6*	i	i	i	i
COc1ccc(CCN=C(N)Nc2nc(C)cc(C)n2)cc1	i	i	i	i	i	x	x	x	x
O=C(CSc1nnc(COc2ccc(Cl)cc2Cl)o1)Nc1ccccn1	i	i	i	i	i	x	x	x	x
CC1(C)CC2(CCO1)C(Nc1ccccc1)=NC(=S)N2c1ccccc1 (stereo not given)	i	i	i	i	i	x	x	x	x
Cc1cc(C)c2c(=O)n(CC(=O)Nc3ccc(Br)c(C)c3)sc2n1	i	i	i	i	7.05*	i	i	i	i
SMILES	MrgX1 antagonist	RGS4 inh	RGS4 pot	MrgX1 ag	MrgX1 PAM	MrgX1 PAM conf	HEK293 Ca flux	HEK293 Ca counter	HEK293 Ca cntr2
Cc1ccc(NC(=O)Nc2ccc3c(c2)OCO3)c(OC(F)F)c1	i	i	i	i	i	x	x	x	x
CC(=O)c1sc2nc(C)c3c(c2c1N)CCCC3	i	i	i	i	9.69*	i	i	i	i
COc1c(C(=O)NNC(=O)c2ccccc2Cl)csc1Br	i	i	i	i	i	x	x	x	x
COc1ccc2[nH]c(C)cc(=O)c2c1	i	i	i	i	i	x	x	x	x
CN(C)[C@@H]1CCC[C@H]1OC(=O)C(c1ccccc1)c1ccccc1	i	i	i	i	i	x	x	x	x
O=C(O)CSc1ncnc2scc(-c3ccc(Br)cc3)c12	i	i	i	i	10.3*	i	i	i	i
CN(CC(=O)Nc1cccc(F)c1)C(=O)C1CC(=O)N(Cc2ccco2)C1 (stereo not given)	i	i	i	i	i	x	x	x	x
CNC(=O)c1c(NC(=O)c2cc(-c3cc(C)c(C)cc3O)n[nH]2)sc2c1CCCC2	i	i	i	i	i	x	x	x	x
CCN(CC#CCC1(O)c2ccccc2-c2ccccc21)CCO	i	i	i	i	i	x	x	x	x
O=C(CCC1CCCCC1)Nc1cccc(C(=O)Nc2ccc(C(=O)O)cc2)c1	i	i	i	i	i	x	x	x	x
Cc1ccc(-n2c(CCc3ccccc3)n[nH]c2=S)cc1C	i	i	i	i	6.48*	i	i	i	i
COc1ccc(NC(=O)/C(C#N)=C\c2ccc(Br)o2)cc1	i	i	i	i	i	x	x	x	x
COc1ccc(S(=O)(=O)N(CC(=O)NC2CC3CCC2C3)c2ccccc2OC)cc1 (stereo not given)	i	i	i	i	8.3*	i	i	i	i
CCOC(=O)c1c(-c2ccc(OC)cc2)csc1NC(=O)C1CCCO1 (stereo not given)	i	i	i	i	23.8*	i	i	i	i
Cc1ccc2c(c1)NC(=O)C(CC(=O)O)O2 (stereo not given)	i	i	i	i	8.07*	i	i	i	i
